# Shown are actives, neighbours in structure and some others; about 4.8% of the full set was active somewhere.
# XBP1 UPR activ: adaptive UPR (XBP1) activation. CHO-XBP1 luciferase reporter, IRE1-XBP1 UPR activation, luminescence; percent of tunicamycin response, DMSO as zero. activation, % at 20 µM. actives 0.33% (n = 330,000). AID 463104;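 active means versus positive control, 20 µM dose yields 30% or more activation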;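 further: 100% = tunicamycin at 10 µg/mL and 0% = DMSO only wells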
#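 Material – CHO cell line with stable XBP1 luciferase reporter · Buffer or medium – F12 plus 10% FBS · Compound – single point, 20 µM final compound, 1% DMSO · Schedule – 16-18 h cell attachment at 37 °C, then 6 h compound exposure · Signal – Steady-Glo luminescence read · Benchmarks – high control tunicamycin 10 µg/mL final, low control DMSO vehicle only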
# Mdm2 MdmX PPI: inhibitors of human Mdm2/MdmX interaction | SaOS-2 split-luciferase Mdm2/MdmX complementation, luminescence | actives 3% (n = 330,000) | O15151+Q00987 | AID 485346 | inhibition, % at 8 µM;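 active means inhibition of at least 50% at 8 µM in the primary screen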
# Target sequence (O15151 whole entry, looked up): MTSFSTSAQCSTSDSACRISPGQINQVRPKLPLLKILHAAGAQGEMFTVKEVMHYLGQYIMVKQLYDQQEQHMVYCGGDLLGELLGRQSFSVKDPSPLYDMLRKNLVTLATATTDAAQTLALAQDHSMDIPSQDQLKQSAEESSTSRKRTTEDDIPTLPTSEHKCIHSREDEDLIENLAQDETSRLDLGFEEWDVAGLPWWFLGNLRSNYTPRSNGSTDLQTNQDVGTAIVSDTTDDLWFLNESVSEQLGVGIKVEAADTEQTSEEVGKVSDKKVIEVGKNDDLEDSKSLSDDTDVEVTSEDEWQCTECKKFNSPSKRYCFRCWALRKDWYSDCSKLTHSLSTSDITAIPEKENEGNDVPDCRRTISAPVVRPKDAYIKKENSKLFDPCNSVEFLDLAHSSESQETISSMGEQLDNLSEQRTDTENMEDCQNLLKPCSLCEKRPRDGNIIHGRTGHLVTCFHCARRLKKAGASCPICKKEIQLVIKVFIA
# Target sequence (Q00987 whole entry, looked up): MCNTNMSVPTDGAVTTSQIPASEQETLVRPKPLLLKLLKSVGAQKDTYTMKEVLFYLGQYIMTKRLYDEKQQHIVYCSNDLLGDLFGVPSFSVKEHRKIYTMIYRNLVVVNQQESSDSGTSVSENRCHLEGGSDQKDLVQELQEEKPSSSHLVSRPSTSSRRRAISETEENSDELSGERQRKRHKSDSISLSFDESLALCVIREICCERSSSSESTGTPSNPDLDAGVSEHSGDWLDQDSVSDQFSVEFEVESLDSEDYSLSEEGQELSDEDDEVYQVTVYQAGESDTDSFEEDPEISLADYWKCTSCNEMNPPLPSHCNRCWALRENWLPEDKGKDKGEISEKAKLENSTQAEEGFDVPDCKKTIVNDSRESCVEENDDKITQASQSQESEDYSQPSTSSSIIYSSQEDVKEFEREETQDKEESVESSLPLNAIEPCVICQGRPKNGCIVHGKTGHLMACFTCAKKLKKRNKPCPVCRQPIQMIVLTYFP
# SKKanGAS inh: blocks kanamycin growth of S. pyogenes SKKanGAS strain. actives 1.3% (n = 300,000). AID 1662. BacTiter-Glo, 6 h. inhibition, % at 7.5 µM;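 active means mean replicate score, as percent of positive control median, at least 50; inconclusive means mean below 50 but one replicate at or above 50; inactive means mean and every replicate below 50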;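 further: strain carries kanamycin resistance gene driven by streptokinase promoter and grows in 40 µg/ml kanamycin; loss of luminescence reflects streptokinase promoter inhibition or plain growth inhibition; 0% = median of DMSO wells and 100% = positive control at its reference dose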
# Beta cell apopt: blocks beta cell apoptosis. INS-1E cytokine-induced death, ATP luminescence, 48 h; percent of positive-control rescue, neutral wells zero. protection from apoptosis, % (concentration not given with the values). actives 0.8% (n = 300,000). AID 435005;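 active means Every replicate reaches about 75%, or at least half do and their mean reaches it too, limit read from the data; inconclusive means At least half of replicates reach the limit but their mean does not; inactive means Under half of replicates reach the limit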;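 further: 0% = cytokine-treated negative control wells and 100% = positive control rescue; higher means more ATP so stronger rescue from cytokine killing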
# CSC inhib: blocks cancer stem cells; AID 2717; inhibition, % at 7.5 µM; actives 1.1% (n = 300,000); cancer stem cell-like cells viability, luminescence; in the data active means inhibition above about 75%; inconclusive means no clear call, values can overlap the other calls; tested in HMLE shEcad cells
# CHOP UPR activ: activators of apoptotic arm of unfolded protein response (CHOP). CHO-CHOP luciferase reporter, UPR activation, luminescence; percent of tunicamycin response over DMSO baseline. activation, % at 10 µM. actives 0.34% (n = 330,000). AID 449763;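 active means at 10 µM dose, activation of 40% or more, normalized to positive control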;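 further: 100% = tunicamycin at 10 µg/mL and 0% = DMSO alone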
#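 Test system: CHO CHOP reporter cells. Input: 500 CHO-CHOP cells per well. Medium: F12 with 10% FBS. Technique: luciferase luminescence. Measure: percent activation relative to tunicamycin control. Dosing: 10 µM compound, 0.5% DMSO. Timing: 16-18 h cell attachment, then 6 h compound exposure, 37 °C.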
# The depositor's hits bear a star; ? = inconclusive; . = not tested or not shown.
SMILES,XBP1 UPR activ,Mdm2 MdmX PPI,SKKanGAS inh,Beta cell apopt,CSC inhib,CHOP UPR activ
COc1ccc(S(=O)(=O)NCc2ccccn2)cc1NC(=O)c1ccccc1F,13,42,1,6,51,2
C=CCN1C(=O)c2ccc(C(=O)NCCc3ccc(F)cc3)cc2C1=O,0,5,2,-1,-9,3
COc1ccc(-c2nnc(NC(=O)c3ccc(S(=O)(=O)N4COCC4(C)C)cc3)o2)cc1,2,43,89*,.,29,13
CCN(CC(=O)NCc1ccc(Cl)cc1)C(=O)CCc1ccccc1,-2,33,-2,3,-10,-1
COc1ccc(C(=O)Nc2nnc(-c3ccccc3)o2)cc1OC,-2,13,50*,-3,18,4
CCCCNc1c(-c2ccc(-c3ccc(C(C)=O)cc3)c(OC)c2)nc2cnccn12,2,10,64*,8,10,4
O=C(Cc1csc(NC(=O)Nc2cccc(Cl)c2)n1)NCc1ccccn1,2,-35,86*,5,.,5
O=C(Nc1nnc(-c2ccccn2)o1)c1cccc(Br)c1,-3,16,67*,5,24,0
Cc1ccc(C(=O)Nc2ccc(S(=O)(=O)N3CCOCC3)cc2)cc1Br,-2,20,-2,5,2,-3
O=[N+]([O-])c1ccc(O)c(P(=O)(c2ccccc2)c2ccccc2)c1,-1,20,-1,-6,12,2
O=C(Cn1nc2ccccc2n1)N/N=C/c1cc([N+](=O)[O-])ccc1O,-3,3,104*,40,7,1
O=C(O)CCCC(=O)Nc1ccc(C(=O)NCc2cccnc2)cc1,-1,-44,3,101*,-1,-1
COc1ccc(S(=O)(=O)N2CCCC(C(=O)N3CCCC3)C2)cc1OC (stereo not given),1,-7,-3,.,-18,2
COc1ccc(-c2cc3c(=O)n(CC(=O)NCc4cccnc4)ncn3n2)cc1,-4,0,-5,-6,-4,-1
O=C(Nc1ccccc1O)C(c1ccccc1)c1ccccc1,1,7,18,94*,3,6
CN1CCN(C(=O)c2ccc3c(c2)N(C)C(=O)/C(=C/c2cccc(Cl)c2)S3)CC1,3,46,37,-5,-15,4
CCOc1ncccc1C(=O)N1CCN(c2cccc(C)c2C)CC1,.,.,0,.,.,.
Cc1ccc(C)c(OCCC(=O)OCC(=O)Nc2cccc(S(=O)(=O)N3CCCC3)c2)c1,-2,5,-17,-4,3,-1
Cc1nn(C(=O)c2ccco2)c(C)c1Sc1ccc(Cl)cc1,-2,5,-4,.,.,4
S=C(Nc1ccccc1)Nc1ccc(Cl)cn1,-1,-22,8,5,-20,3
COCc1cc(=O)n2[nH]cc(-c3ccccc3)c2n1,-1,7,8,7,5,3
O=C1CSC(c2ccccc2)N1Cc1ccccc1 (stereo not given),-3,17,3,1,-11,5
Cc1cccc(C)c1NC(=O)CN(C)C(=O)C1CC1C (stereo not given),-3,10,.,.,.,0
N#C/C(=C(/O)COc1ccc(Cl)cc1)c1nc2ccccc2s1,-1,30,90*,13,99*,2
Cc1ccc(S(=O)(=O)N2CCN(Cc3cc(=O)n4ccccc4n3)CC2)c(C)c1,-4,-12,.,0,6,-2
SMILES,XBP1 UPR activ,Mdm2 MdmX PPI,SKKanGAS inh,Beta cell apopt,CSC inhib,CHOP UPR activ
O=C(Nc1cccnc1)c1cccnc1,0,-9,-2,105*,1,0
CCN(CC)CCCNC(=S)N1CCN(c2nc(-c3ccc(F)cc3)cs2)CC1,-1,47,-2,17,93*,-1
C/C(=N\Nc1ncc(Cl)cc1Cl)c1ccccn1,.,.,58*,.,.,.
COC(=O)c1ccc(/C=C/c2ccc3cccc(OC(C)=O)c3n2)cc1,-2,-124,53*,5,28,4
Fc1ccccc1COc1ccc(-c2nnn(Cc3ccccc3F)n2)cc1,-2,-13,14,12,81*,5
CCCN(C(=O)c1cccc(S(=O)(=O)N2CCCc3ccccc32)c1)C1CCS(=O)(=O)C1 (stereo not given),-3,1,.,-4,-3,1
O=c1[nH]c(NCc2ccccc2)nc2c1CCC2,0,-22,2,-5,-1,0
COc1ccc(-c2oc(=O)c3cc(OC)c(OC)cc3c2C#CCCO)cc1,4,37,.,17,.,1
Cc1ccc(SC/C(O)=C(\C#N)c2nc3ccccc3s2)cc1,-3,26,77*,-10,37,-1
O=C(Nc1ccc2c(c1)OCO2)O[C@@H]1C[C@H]2CCC(=O)N3CC[C@@H](C1)[C@@H]23,0,8,3,-1,1,0
CCC(C)Sc1ccc(-c2nc3ccccn3c2NCc2ccccc2)cc1OC (stereo not given),-4,23,.,8,54,8
O=C(NC(=S)Nc1ccccc1N1CCCCC1)c1ccco1,2,-11,-10,4,41,0
CCOc1ccc(N2CC(C(=O)NCCc3ccc(F)cc3)CC2=O)cc1 (stereo not given),-2,-2,-2,0,.,1
O=C(NCc1cccnc1)c1ccc(Cn2c(=S)[nH]c3ccc(Br)cc3c2=O)cc1,1,17,17,98*,4,-1
c1ccc(-c2c[n+]3c(n2-c2ccccc2)CCC3)cc1,-1,20,-4,25,-2,2
NCC(c1ccccc1Cl)c1c[nH]c2ccccc12 (stereo not given),-3,41,-4,0,13,-1
O=C(Cc1csc(NC(=O)Nc2cccc(Cl)c2)n1)NC1CCCC1,0,37,31,.,-11,7
Cc1ccc(/C=C/c2ccc(=O)n(Cc3ccccc3Cl)n2)cc1,3,20,69*,1,24,0
N#Cc1ccccc1CN1C(=O)S/C(=C/c2cccn2-c2ccc(C(=O)O)cc2)C1=O,-1,12,57*,-2,-11,-3
COc1cccc2sc3ccc(C#Cc4ccc(N)cc4)cc3c(=O)c12,8,-86,76*,2,21,5
COc1ccc(NS(=O)(=O)c2cccc(C(=O)N/N=C(\C)c3ccc(-n4ccnc4)cc3)c2)cc1,0,8,18,2,95*,-2
COc1cccc(/C=N/Nc2ccnc(=O)[nH]2)c1O,-5,35,-4,93*,9,2

# Assay outcomes: PubChem, several laboratories
